According to ChEMBL document CHEMBL2417395, “Synthesis and biological evaluation of novobiocin analogues as potential heat shock protein 90 inhibitors” (Bioorg Med Chem, 2013):
Active and inactive are the calls of the source. The calls are words filed in the database; no cut-off is given here.

Tests used:
[1] = test system: SK-BR-3; assay: Cell cycle arrest in human SKBR3 cells assessed as accumulation at subG1 phase at 25 uM after 48 hrs by flow cytometric analysis (reference value: 7 +/- 1%); format: functional
[2] = test system: SK-BR-3; assay: Cell cycle arrest in human SKBR3 cells assessed as accumulation at subG1 phase at 12.5 uM after 48 hrs by flow cytometric analysis (reference value: 7 +/- 1%); format: functional
[3] = molecular target: T1, Heat shock protein HSP90 (Homo sapiens, UniProt P07900+P08238); assay: Inhibition of HSP90 in human MCF7 cells assessed as depletion of cell surface HER2 protein level after 18 hrs by flow cytometry
[4] = molecular target: T1, Heat shock protein HSP90; assay: Inhibition of HSP90 in human SKBR3 cells assessed as depletion of cell surface HER2 protein level at 100 uM after 18 hrs by immunofluorescence-based flow cytometric analysis relative to control; conditions: SK-BR-3
Method in brief: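 SKBR3 cells treated 18 h at 100 µM (controls: DMSO, GA 0.5 µM, NB 500 µM), trypsinized, blocked in goat serum/PBA (pH 7.6) on ice, anti-HER2 20 µg/mL 30 min then Alexa 488 secondary 2 µg/mL 20 min on ice; mean fluorescence intensity by flow cytometry, isotype antibody control.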

[5] = test system: SK-BR-3; assay: Cell cycle arrest in human SKBR3 cells assessed as accumulation at S phase at 12.5 uM after 48 hrs by flow cytometric analysis (reference value: 19 +/- 6%); format: functional
[6] = species: Mus musculus; assay: Inhibition of HSP90 in mouse 3T3-Y9-B12 cells assessed as activation of HSF1 at 0.78 to 25 uM after overnight incubation by GFP reporter gene assay relative to control; format: cell-based
Method in brief: (§1)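 3T3-Y9-B12 mouse fibroblasts carrying a GFP gene under a minimal heat-shock element; near-confluent monolayers given serial dilutions in triplicate wells overnight, DMSO ≤0.25% vehicle, GA 0.5 µM positive control; after PBS wash, fluorescence at 485/525 nm, normalized to DMSO.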

[7] = test system: SK-BR-3; assay: Cell cycle arrest in human SKBR3 cells assessed as accumulation at G2/M phase at 12.5 uM after 48 hrs by flow cytometric analysis (reference value: 21 +/- 1%); format: functional
[8] = test system: SK-BR-3; assay: Cell cycle arrest in human SKBR3 cells assessed as accumulation at G0/G1 phase at 25 uM after 48 hrs by flow cytometric analysis (reference value: 54 +/- 2%); format: functional
[9] = test system: SK-BR-3; assay: Cytotoxicity against ER-negative human SKBR3 cells expressing high level of HER2 after 3 days by MTT assay; format: functional, cell-based; conditions: SK-BR-3, 72 h
Method in brief: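 SKBR3 cells in RPMI 1640 with 10% FBS exposed to serial dilutions for 3 days; MTT dye-reduction read-out of relative viable cell number. IC50 taken as concentration giving 50% reduction versus DMSO-treated cells.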

[10] = test system: SK-BR-3; assay: Cell cycle arrest in human SKBR3 cells assessed as accumulation at subG1 phase after 48 hrs by flow cytometric analysis; format: functional, cell-based
[11] = test system: SK-BR-3; assay: Cell cycle arrest in human SKBR3 cells assessed as accumulation at G0/G1 phase at 12.5 uM after 48 hrs by flow cytometric analysis (reference value: 54 +/- 2%); format: functional
[12] = test system: SK-BR-3; assay: Cell cycle arrest in human SKBR3 cells assessed as accumulation at G2/M phase at 25 uM after 48 hrs by flow cytometric analysis (reference value: 21 +/- 1%); format: functional
[13] = test system: SK-BR-3; assay: Cytotoxicity against human SKBR3 cells assessed as growth inhibition at 100 uM after 18 hrs by capillary-based flow cytometric analysis; format: functional, cell-based
Method in brief: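 Short-term viability: SKBR3 cells exposed overnight under the same conditions as the surface-HER2 screen, then stained with a DNA-staining viability reagent; viable cell number counted by capillary flow cytometry.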

[14] = molecular target: T1, Heat shock protein HSP90; assay: Inhibition of HSP90 in human MCF7 cells assessed as depletion of total HER2 protein level at 12.5 to 25 uM after 18 hrs by Western blot analysis; format: cell-based
Method in brief: (§2)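 MCF-7 cells at 70% confluence treated 18 h; floating plus trypsinized cells pooled, lysed in NP-40 buffer (pH 7.4) with protease/phosphatase inhibitors; 20 µg protein on 7.5% SDS-PAGE, nitrocellulose, milk block; probed for HER2 (2.0 µg/mL monoclonal) or HSP72, alkaline-phosphatase secondary, NBT/BCIP development; Ponceau S loading check.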

[15] = species: Oryctolagus cuniculus; assay: Inhibition of HSP90 in rabbit reticulocyte lysate assessed as inhibition of heat-denatured luciferase refolding at 100 uM by luminescence plate reader analysis; conditions: TDE = time-dependent effect
Method in brief: (§3)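 Rabbit reticulocyte lysate with ATP regeneration (10 mM phosphocreatine, 1 mM ATP, 17.5 IU creatine kinase) preincubated with compound 20 min on ice; firefly luciferase (100 nM) heat-denatured 40 °C 8 min, diluted 10-fold into lysate; 28 °C, triplicate aliquots luminescence-read at 0, 15, 30, 60 min; mean RLU or % of DMSO.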

[16] = molecular target: T1, Heat shock protein HSP90; assay: Inhibition of HSP90 in human MCF7 cells assessed as depletion of total HER2 protein level at 50 uM after 18 hrs by Western blot analysis relative to control; format: cell-based; method in brief: as §2
[17] = species: Oryctolagus cuniculus; assay: Inhibition of HSP90 in rabbit reticulocyte lysate assessed as inhibition of heat-denatured luciferase refolding after 30 mins by luminescence plate reader analysis; method in brief: as §3
[18] = test system: MCF7; assay: Cytotoxicity against ER-positive human MCF7 cells expressing low level of HER2 after 3 days by MTT assay; format: functional, cell-based; conditions: MCF7, 72 h
Method in brief: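 MCF-7 seeded 2,000 cells/well, serial dilutions added after 24 h, 72 h exposure; MTT at 500 µg/mL final, 3 h at 37 °C, formazan dissolved in DMSO, absorbance 570 nm minus 650 nm background. Triplicates, at least two experiments; IC50 = concentration cutting viable signal by 50% of DMSO control.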

[19] = test system: SK-BR-3; assay: Cell cycle arrest in human SKBR3 cells assessed as accumulation at S phase at 25 uM after 48 hrs by flow cytometric analysis (reference value: 19 +/- 6%); format: functional
[20] = molecular target: T1, Heat shock protein HSP90; assay: Inhibition of HSP90 in human SKBR3 cells assessed as aggregation of intracellular HER2 at 25 uM after 18 hrs by DAPI staining-based immunofluorescence microscopic analysis; format: cell-based; conditions: SK-BR-3
Method in brief: (§4)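 SKBR3 in chamber slides adhered overnight, treated 18 h, fixed 4% paraformaldehyde, permeabilized 1% Triton X-100, goat-serum block; anti-HER2 (20 µg/mL) then Alexa Fluor 488 secondary (2 µg/mL) on ice, DAPI nuclear counterstain; imaged at 160× with identical exposures. GA 0.5 µM positive control.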

[21] = test system: SK-BR-3; assay: Cell cycle arrest in human SKBR3 cells assessed as accumulation at subG1 phase at 12.5 to 25 uM by flow cytometric analysis; format: functional, cell-based; conditions: TDE = time-dependent effect
[22] = test system: SK-BR-3; assay: Cell cycle arrest in human SKBR3 cells assessed as accumulation at subG1 phase at 0.5 uM after 48 hrs by flow cytometric analysis (reference value: 7 +/- 1%); format: functional
[23] = test system: SK-BR-3; assay: Cell cycle arrest in human SKBR3 cells assessed as accumulation at G0/G1 phase at 0.5 uM after 48 hrs by flow cytometric analysis (reference value: 54 +/- 2%); format: functional
[24] = test system: SK-BR-3; assay: Cell cycle arrest in human SKBR3 cells assessed as accumulation at G2/M phase at 0.5 uM after 48 hrs by flow cytometric analysis (reference value: 21 +/- 1%); format: functional
[25] = test system: SK-BR-3; assay: Cell cycle arrest in human SKBR3 cells assessed as accumulation at S phase at 0.5 uM after 48 hrs by flow cytometric analysis (reference value: 19 +/- 6%); format: functional
[26] = species: Oryctolagus cuniculus; assay: Inhibition of HSP90 in rabbit reticulocyte lysate assessed as inhibition of heat-denatured luciferase refolding at 0.5 uM by luminescence plate reader analysis; conditions: TDE = time-dependent effect; method in brief: as §3
[27] = test system: MCF7; assay: Induction of HSP70 in human MCF7 cells by Western blot analysis; format: cell-based; method in brief: as §2
[28] = molecular target: T1, Heat shock protein HSP90; assay: Inhibition of HSP90 in human SKBR3 cells assessed as aggregation of intracellular HER2 at 1000 uM after 18 hrs by DAPI staining-based immunofluorescence microscopic analysis; format: cell-based; conditions: SK-BR-3; method in brief: as §4
[29] = test system: SK-BR-3; assay: Cell cycle arrest in human SKBR3 cells assessed as accumulation at S phase at 1000 uM after 48 hrs by flow cytometric analysis (reference value: 19 +/- 6%); format: functional
[30] = test system: SK-BR-3; assay: Cell cycle arrest in human SKBR3 cells assessed as accumulation at subG1 phase at 1000 uM after 48 hrs by flow cytometric analysis (reference value: 7 +/- 1%); format: functional
[31] = test system: SK-BR-3; assay: Cell cycle arrest in human SKBR3 cells assessed as accumulation at G2/M phase at 1000 uM after 48 hrs by flow cytometric analysis (reference value: 21 +/- 1%); format: functional
[32] = species: Oryctolagus cuniculus; assay: Inhibition of HSP90 in rabbit reticulocyte lysate assessed as inhibition of heat-denatured luciferase refolding at 500 uM by luminescence plate reader analysis; conditions: TDE = time-dependent effect; method in brief: as §3
[33] = species: Mus musculus; assay: Inhibition of HSP90 in mouse 3T3-Y9-B12 cells assessed as activation of HSF1 at 1000 uM after overnight incubation by GFP reporter gene assay relative to control; format: cell-based; method in brief: as §1
[34] = test system: SK-BR-3; assay: Cell cycle arrest in human SKBR3 cells assessed as accumulation at G0/G1 phase at 1000 uM after 48 hrs by flow cytometric analysis (reference value: 54 +/- 2%); format: functional

For `CO[C@@H]1[C@@H](OC(N)=O)[C@@H](O)[C@H](Oc2ccc3cc(NC(=O)c4ccc(O)c(CC=C(C)C)c4)c(=O)oc3c2C)OC1(C)C`, the Activity [1] was 48%, the Activity [2] was 22% and the EC50 [3] was 24 µM. For the same molecule, the inhibition [4] was 40%, the Activity [5] was 10% and the fold change (FC) [6] was under 2. For the same molecule, the Activity [7] was 9%, the Activity [8] was 43% and the IC50 [9] was 17 µM. For the same molecule, the Activity [10] was “Dose-dependent effect”, the Activity [11] was 62% and the Activity [12] was 15%. The “growth inhibition (GI)” value [13] was “Active”, the inhibition [14] was “Active” and the inhibition [15] was “tde”. For the same molecule, the inhibition [16] was 50%, the inhibition [17] was “Dose-dependent effect” and the IC50 [18] was 15 µM. For the same molecule, the Activity [19] was 17%, the inhibition [20] was “Active” and the Activity [21] was “tde”.
With `COc1ccc(C(=O)Nc2c(OC)c3ccc(O[C@@H]4OC(C)(C)[C@H](OC)[C@@H](OC(N)=O)[C@H]4O)c(C)c3oc2=O)cc1CC=C(C)C` the EC50 [3] was 38 µM, the inhibition [4] was 40% and the IC50 [9] was 19 µM. For the same molecule, the “growth inhibition (GI)” value [13] was “Active”, the inhibition [16] was 50% and the IC50 [18] was 18 µM.
With `CO[C@@H]1[C@@H](OC(=O)c2ccc(C)[nH]2)[C@@H](O)[C@H](Oc2ccc3c(O)c(NC(=O)c4cc5ccccc5[nH]4)c(=O)oc3c2C)OC1(C)C` the EC50 [3] was over 50 µM, the inhibition [4] was 40% and the “growth inhibition (GI)” value [13] was “Active”.
For `COC1=C2C[C@@H](C)C[C@H](OC)[C@H](O)[C@@H](C)/C=C(\C)[C@H](OC(N)=O)[C@@H](OC)/C=C\C=C(/C)C(=O)NC(=CC1=O)C2=O` [GELDANAMYCIN], the Activity [22] was 16%, the Activity [23] was 65% and the Activity [24] was 18%. The inhibition [17] was “Dose-dependent effect”, the Activity [25] was 10% and the inhibition [26] was “tde”.
Molecule `CO[C@@H]1[C@@H](OC(N)=O)[C@@H](O)[C@H](Oc2ccc3cc(NC(=O)c4cc5ccccc5[nH]4)c(=O)oc3c2C)OC1(C)C` has an Activity [1] of 29%, an Activity [2] of 8% and an EC50 [3] of 20 µM. The inhibition [4] was 40%, the Activity [5] was 17% and the fold change (FC) [6] was under 2. For the same molecule, the Activity [7] was 18%, the Activity [8] was 56% and the IC50 [9] was 10 µM. The Activity [10] was “Dose-dependent effect”, the Activity [11] was 58% and the Activity [12] was 10%. For the same molecule, the Activity [27] was “Active”, the “growth inhibition (GI)” value [13] was “Active” and the inhibition [14] was “Active”. The inhibition [15] was “tde”, the inhibition [16] was 50% and the inhibition [17] was “Dose-dependent effect”. The IC50 [18] was 6 µM, the Activity [19] was 10% and the inhibition [20] was “Active”. For the same molecule, the Activity [21] was “tde”.
`CO[C@@H]1[C@@H](OC(N)=O)[C@@H](O)[C@H](Oc2ccc3c(O)c(NC(=O)c4ccc(O)c(CC=C(C)C)c4)c(=O)oc3c2C)OC1(C)C` [NOVOBIOCIN] was tested, and the inhibition [28] was “Active”, the inhibition [4] was “inactive” and the Activity [29] was 15%. It also gave an Activity [30] of 38%, an Activity [31] of 10% and an IC50 [9] of 350 µM. The inhibition [32] was “tde”, the inhibition [17] was “Dose-dependent effect” and the IC50 [18] was 357 µM. It also gave a fold change (FC) [33] of 1.5 and an Activity [34] of 57%.
In the case of `COc1ccc(C(=O)Nc2c(OC)c3ccc(O[C@@H]4OC(C)(C)[C@H](OC)[C@@H](O)[C@H]4O)c(C)c3oc2=O)cc1CC=C(C)C`, the EC50 [3] is reported as 41 µM, the inhibition [4] is reported as 40% and the IC50 [9] is reported as 25 µM. For the same molecule, the “growth inhibition (GI)” value [13] was “Active”, the inhibition [16] was 50% and the IC50 [18] was 19 µM.
